{"source": "ChEMBL document CHEMBL2150909", "about": "“Imidazo[1,2-a]pyridines: orally active positive allosteric modulators of the metabotropic glutamate 2 receptor” (J Med Chem, 2012)", "key": {"[1]": {"assay": "Ratio of drug level in brain to plasma of Sprague-Dawley rat at 10 mg/kg, sc after 1 hr", "format": "ADME, organism-based", "parameters": "dose 10 mg/kg, route subcutaneous", "conditions": "read-out: BPR", "in_short": "(§1)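 Male Sprague−Dawley rats given 10 mg/kg subcutaneously, vehicle 20% HP-β-CD at pH 4. Plasma (ng/mL) and brain (ng/g) drug levels determined at the listed post-dose time; B/P ratio derived from them. Values are geometric means of at least two runs ± SEM.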"}, "[2]": {"assay": "Drug uptake in Sprague-Dawley rat brain at 10 mg/kg, sc after 4 hrs", "format": "ADME, organism-based", "parameters": "dose 10 mg/kg, route subcutaneous", "conditions": "read-out: Drug uptake", "in_short": "(§2)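 Brain exposure in male Sprague-Dawley rats after a 10 mg/kg subcutaneous dose, vehicle 20% HP-β-CD at pH 4. Brain level measured in ng/g alongside plasma in ng/mL; geometric mean of at least two runs ± SEM.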"}, "[3]": {"target": "Metabotropic glutamate receptor 8 (Homo sapiens) (UniProt O00222)", "sequence (O00222 whole entry)": "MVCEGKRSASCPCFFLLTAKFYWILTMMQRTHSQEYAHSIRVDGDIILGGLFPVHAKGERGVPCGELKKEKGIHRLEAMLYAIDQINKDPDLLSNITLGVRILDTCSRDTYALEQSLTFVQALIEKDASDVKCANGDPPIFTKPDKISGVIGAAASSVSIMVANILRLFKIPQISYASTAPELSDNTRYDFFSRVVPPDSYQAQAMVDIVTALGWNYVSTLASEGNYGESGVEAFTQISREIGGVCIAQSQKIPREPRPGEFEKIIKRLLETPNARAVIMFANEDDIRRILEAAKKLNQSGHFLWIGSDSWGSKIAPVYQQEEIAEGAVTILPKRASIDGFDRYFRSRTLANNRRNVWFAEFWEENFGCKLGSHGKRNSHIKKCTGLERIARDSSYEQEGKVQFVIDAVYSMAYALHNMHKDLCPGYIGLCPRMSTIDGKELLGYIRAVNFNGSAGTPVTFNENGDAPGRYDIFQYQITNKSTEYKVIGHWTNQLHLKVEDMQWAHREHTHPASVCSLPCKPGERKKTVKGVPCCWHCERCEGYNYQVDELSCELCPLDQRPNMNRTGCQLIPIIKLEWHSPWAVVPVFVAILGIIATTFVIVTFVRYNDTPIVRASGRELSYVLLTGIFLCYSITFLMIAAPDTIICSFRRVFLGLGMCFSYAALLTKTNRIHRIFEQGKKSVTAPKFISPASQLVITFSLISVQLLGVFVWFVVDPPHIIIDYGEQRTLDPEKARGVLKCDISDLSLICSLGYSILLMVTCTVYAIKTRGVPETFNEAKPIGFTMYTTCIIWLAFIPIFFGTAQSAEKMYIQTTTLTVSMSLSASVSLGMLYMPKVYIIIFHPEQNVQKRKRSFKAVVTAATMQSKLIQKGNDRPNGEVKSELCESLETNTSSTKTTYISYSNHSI", "assay": "Agonist activity at human mGlu 8 expressed in HEK293 cells at 10 uM by Ca+2 assay", "format": "functional, cell-based", "in_short": "(§3)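 Ca2+ assays on human mGlu1, mGlu3, mGlu5, mGlu7 or mGlu8 receptors, each expressed in HEK293 cells; compound tested at 10 μM for agonist and antagonist activity.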"}, "[4]": {"assay": "Ratio of drug level in brain to plasma of Sprague-Dawley rat at 10 mg/kg, sc after 2 hrs", "format": "ADME, organism-based", "parameters": "dose 10 mg/kg, route subcutaneous", "conditions": "read-out: BPR", "in_short": "as §1"}, "[5]": {"assay": "Oral bioavailability in Sprague-Dawley rat at 10 mg/kg", "format": "ADME, organism-based", "conditions": "in vivo", "in_short": "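Male Sprague-Dawley rats given 10 mg/kg orally and/or 1.25 mg/kg intravenously; compound formulated in 20% HP-β-CD at pH 4. Cmax, tmax, AUC0−inf, t1/2, clearance and oral bioavailability F derived from plasma levels; geometric mean of at least two runs ± SEM.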"}, "[6]": {"target": "T1, Metabotropic glutamate receptor 7 (Homo sapiens, UniProt Q14831)", "assay": "Antagonist activity at human mGlu 7 expressed in HEK293 cells at 10 uM by Ca+2 assay", "format": "functional, cell-based", "in_short": "as §3"}, "[7]": {"target": "Metabotropic glutamate receptor 1 (Homo sapiens) (UniProt Q13255)", "sequence (Q13255 19-1194 limits assumed)": "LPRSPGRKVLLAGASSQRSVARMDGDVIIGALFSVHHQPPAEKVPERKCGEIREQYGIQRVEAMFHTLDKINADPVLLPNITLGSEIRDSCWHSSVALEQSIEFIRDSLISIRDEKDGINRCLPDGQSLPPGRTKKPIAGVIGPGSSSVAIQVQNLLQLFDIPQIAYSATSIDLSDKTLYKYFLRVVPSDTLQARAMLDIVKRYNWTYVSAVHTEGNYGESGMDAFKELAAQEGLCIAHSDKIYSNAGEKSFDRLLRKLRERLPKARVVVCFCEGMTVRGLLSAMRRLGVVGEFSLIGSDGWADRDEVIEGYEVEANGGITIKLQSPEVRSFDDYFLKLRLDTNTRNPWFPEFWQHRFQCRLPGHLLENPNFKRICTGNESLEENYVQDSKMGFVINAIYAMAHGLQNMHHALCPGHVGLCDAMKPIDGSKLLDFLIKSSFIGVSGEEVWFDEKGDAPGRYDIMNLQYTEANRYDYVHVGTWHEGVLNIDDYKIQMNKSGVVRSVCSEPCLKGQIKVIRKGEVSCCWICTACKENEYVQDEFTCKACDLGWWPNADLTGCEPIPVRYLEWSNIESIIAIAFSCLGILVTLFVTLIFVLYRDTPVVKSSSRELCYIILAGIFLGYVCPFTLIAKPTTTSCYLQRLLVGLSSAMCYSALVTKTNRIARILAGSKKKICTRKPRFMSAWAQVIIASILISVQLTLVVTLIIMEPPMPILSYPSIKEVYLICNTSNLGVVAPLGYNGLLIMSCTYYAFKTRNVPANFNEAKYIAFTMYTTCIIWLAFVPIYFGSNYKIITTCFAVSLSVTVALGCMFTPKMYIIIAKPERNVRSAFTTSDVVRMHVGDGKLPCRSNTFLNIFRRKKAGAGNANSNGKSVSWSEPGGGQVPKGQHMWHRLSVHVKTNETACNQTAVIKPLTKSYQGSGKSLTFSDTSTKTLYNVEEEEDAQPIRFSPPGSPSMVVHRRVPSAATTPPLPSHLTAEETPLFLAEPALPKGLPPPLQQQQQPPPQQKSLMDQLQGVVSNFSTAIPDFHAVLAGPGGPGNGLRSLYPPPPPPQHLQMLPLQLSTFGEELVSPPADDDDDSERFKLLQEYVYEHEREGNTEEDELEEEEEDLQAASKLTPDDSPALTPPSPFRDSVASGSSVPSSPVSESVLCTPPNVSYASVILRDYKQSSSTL", "assay": "Agonist activity at human mGlu 1 expressed in HEK293 cells at 10 uM by Ca+2 assay", "format": "functional, cell-based", "in_short": "as §3"}, "[8]": {"assay": "Half life in Sprague-Dawley rat at 10 mg/kg, po and 2.5 mg/kg, iv", "format": "ADME, organism-based", "conditions": "in vivo", "in_short": "(§4)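 Rat PK: compounds formulated in 20% HP-β-CD at pH 4 and given orally and intravenously. Values are geometric means of at least two runs ± SEM.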"}, "[9]": {"target": "Metabotropic glutamate receptor 5 (Homo sapiens) (UniProt P41594)", "sequence (P41594 21-1212 limits assumed)": "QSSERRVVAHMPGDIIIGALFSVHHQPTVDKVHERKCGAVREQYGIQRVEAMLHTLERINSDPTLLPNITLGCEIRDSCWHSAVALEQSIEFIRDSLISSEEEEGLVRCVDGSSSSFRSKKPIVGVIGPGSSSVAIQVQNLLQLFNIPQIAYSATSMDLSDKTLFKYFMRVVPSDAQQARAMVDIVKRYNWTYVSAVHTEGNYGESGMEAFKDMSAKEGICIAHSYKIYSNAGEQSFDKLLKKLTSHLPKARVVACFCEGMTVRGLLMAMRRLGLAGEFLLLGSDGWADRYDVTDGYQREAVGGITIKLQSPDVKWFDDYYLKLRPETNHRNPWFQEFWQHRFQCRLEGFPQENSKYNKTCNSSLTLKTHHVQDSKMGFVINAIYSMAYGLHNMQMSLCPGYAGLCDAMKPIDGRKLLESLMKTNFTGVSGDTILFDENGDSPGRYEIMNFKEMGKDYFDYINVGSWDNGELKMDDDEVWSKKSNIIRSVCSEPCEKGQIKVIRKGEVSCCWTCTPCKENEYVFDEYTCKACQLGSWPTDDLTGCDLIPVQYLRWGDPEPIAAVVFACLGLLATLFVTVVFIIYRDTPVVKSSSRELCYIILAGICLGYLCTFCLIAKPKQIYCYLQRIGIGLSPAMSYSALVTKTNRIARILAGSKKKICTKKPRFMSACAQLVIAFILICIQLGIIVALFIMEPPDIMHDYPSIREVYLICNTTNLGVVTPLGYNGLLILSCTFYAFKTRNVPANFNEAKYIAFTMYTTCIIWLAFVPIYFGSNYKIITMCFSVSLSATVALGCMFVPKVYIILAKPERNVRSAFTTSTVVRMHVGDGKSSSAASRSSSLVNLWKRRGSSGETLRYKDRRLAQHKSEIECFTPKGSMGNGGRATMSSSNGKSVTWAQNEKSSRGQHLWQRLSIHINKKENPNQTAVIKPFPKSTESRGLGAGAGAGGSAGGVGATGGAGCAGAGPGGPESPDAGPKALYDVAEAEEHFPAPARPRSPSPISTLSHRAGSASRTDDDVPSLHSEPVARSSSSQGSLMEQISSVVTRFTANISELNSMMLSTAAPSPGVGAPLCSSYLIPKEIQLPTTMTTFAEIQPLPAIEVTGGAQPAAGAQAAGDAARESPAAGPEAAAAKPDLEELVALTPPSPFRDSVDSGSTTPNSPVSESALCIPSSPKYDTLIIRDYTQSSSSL", "assay": "Antagonist activity at human mGlu 5 expressed in HEK293 cells at 10 uM by Ca+2 assay", "format": "functional, cell-based", "in_short": "as §3"}, "[10]": {"assay": "Plasma concentration in Sprague-Dawley rat at 10 mg/kg, sc after 1 hr", "format": "ADME, organism-based", "parameters": "dose 10 mg/kg, route subcutaneous", "in_short": "as §1"}, "[11]": {"assay": "Clearance in Sprague-Dawley rat at 10 mg/kg, po and 2.5 mg/kg, iv", "format": "ADME, organism-based", "conditions": "in vivo"}, "[12]": {"target": "Metabotropic glutamate receptor 4 (Homo sapiens) (UniProt Q14833)", "assay": "Antagonist activity at human mGlu 4 expressed in L929 cells assessed inhibition of [35S]GTPgammaS binding by liquid scintillation counting", "format": "functional, cell-based", "in_short": "(§5)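 [35S]GTPγS functional assays on human mGlu4 or rat mGlu6 receptors expressed in L929 or CHO cells; agonist and antagonist modes tested at 10 μM.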"}, "[13]": {"target": "Metabotropic glutamate receptor 3 (Homo sapiens) (UniProt Q14832)", "sequence (Q14832 23-879 limits assumed)": "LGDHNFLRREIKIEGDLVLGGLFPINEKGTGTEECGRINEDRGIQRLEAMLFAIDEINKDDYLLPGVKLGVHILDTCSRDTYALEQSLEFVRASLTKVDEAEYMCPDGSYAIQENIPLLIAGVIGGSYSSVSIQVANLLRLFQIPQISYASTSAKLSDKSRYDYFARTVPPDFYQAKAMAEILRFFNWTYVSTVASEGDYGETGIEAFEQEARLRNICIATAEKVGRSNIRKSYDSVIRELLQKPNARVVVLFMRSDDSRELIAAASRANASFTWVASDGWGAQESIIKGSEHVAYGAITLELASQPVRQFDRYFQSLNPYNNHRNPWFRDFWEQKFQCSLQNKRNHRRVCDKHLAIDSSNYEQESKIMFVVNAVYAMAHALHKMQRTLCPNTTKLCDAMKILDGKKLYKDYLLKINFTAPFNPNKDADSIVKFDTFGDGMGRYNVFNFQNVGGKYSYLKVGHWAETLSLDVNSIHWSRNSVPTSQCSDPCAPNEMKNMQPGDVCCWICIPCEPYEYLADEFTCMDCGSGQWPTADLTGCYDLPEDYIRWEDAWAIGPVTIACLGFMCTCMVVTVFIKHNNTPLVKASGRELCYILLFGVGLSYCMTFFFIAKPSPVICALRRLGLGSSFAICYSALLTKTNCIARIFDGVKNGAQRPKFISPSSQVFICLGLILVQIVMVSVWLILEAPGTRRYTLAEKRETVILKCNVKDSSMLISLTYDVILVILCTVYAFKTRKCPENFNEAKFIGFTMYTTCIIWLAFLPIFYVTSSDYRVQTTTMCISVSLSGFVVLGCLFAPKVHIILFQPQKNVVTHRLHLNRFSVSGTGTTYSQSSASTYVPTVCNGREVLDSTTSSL", "assay": "Antagonist activity at human mGlu 3 expressed in HEK293 cells at 10 uM by Ca+2 assay", "format": "functional, cell-based", "in_short": "as §3"}, "[14]": {"assay": "Cmax in Sprague-Dawley rat at 10 mg/kg, po and 2.5 mg/kg, iv", "format": "ADME, organism-based", "conditions": "in vivo", "in_short": "as §4"}, "[15]": {"target": "Metabotropic glutamate receptor 6 (Rattus norvegicus) (UniProt P35349)", "sequence (P35349 whole entry)": "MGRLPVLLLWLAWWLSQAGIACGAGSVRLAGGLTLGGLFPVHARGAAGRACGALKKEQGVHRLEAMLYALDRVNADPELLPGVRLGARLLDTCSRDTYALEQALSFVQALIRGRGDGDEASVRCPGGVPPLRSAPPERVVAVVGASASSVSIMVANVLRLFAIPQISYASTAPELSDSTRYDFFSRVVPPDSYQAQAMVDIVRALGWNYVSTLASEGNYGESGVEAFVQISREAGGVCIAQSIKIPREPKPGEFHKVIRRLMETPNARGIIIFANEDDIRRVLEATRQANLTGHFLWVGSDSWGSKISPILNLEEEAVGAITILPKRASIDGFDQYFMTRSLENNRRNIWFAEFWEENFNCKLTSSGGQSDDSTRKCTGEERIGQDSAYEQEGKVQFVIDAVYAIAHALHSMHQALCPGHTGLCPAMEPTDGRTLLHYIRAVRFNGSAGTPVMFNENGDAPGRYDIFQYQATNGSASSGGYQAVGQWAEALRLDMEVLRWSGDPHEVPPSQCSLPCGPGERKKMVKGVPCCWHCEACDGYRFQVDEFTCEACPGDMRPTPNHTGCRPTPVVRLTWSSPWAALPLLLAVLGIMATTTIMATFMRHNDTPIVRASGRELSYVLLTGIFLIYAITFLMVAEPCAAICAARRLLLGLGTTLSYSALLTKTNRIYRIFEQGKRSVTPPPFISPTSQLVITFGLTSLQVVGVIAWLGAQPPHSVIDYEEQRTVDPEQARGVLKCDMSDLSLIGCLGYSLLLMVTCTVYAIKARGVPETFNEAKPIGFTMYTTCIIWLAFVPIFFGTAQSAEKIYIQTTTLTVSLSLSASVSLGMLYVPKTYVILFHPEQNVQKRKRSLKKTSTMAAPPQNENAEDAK", "assay": "Agonist activity at rat mGlu 6 expressed in CHO cells assessed as [35S]GTPgammaS binding by liquid scintillation counting", "format": "functional, cell-based", "in_short": "as §5"}, "[16]": {"assay": "Plasma concentration in Sprague-Dawley rat at 10 mg/kg, sc after 2 hrs", "format": "ADME, organism-based", "parameters": "dose 10 mg/kg, route subcutaneous", "in_short": "as §1"}, "[17]": {"assay": "Plasma concentration in Sprague-Dawley rat at 10 mg/kg, sc after 4 hrs", "format": "ADME, organism-based", "parameters": "dose 10 mg/kg, route subcutaneous", "in_short": "as §1"}, "[18]": {"target": "T1, Metabotropic glutamate receptor 7", "assay": "Agonist activity at human mGlu 7 expressed in HEK293 cells by Ca+2 assay", "format": "functional, cell-based"}, "[19]": {"target": "Metabotropic glutamate receptor 6 (Rattus norvegicus) (UniProt P35349)", "assay": "Antagonist activity at rat mGlu 6 expressed in CHO cells assessed as inhibition of [35S]GTPgammaS binding by liquid scintillation counting", "format": "functional, cell-based", "in_short": "as §5"}, "[20]": {"assay": "Metabolic stability of human liver microsomes assessed as compound metabolized at 5 uM after 15 mins", "format": "ADME, Microsome", "conditions": "read-out: Drug metabolism", "in_short": "(§6)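 Test compound at 5 μM incubated 15 min with rat or human liver microsomes; read-out is percent of compound metabolized.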"}, "[21]": {"target": "Metabotropic glutamate receptor 5 (Homo sapiens) (UniProt P41594)", "assay": "Agonist activity at human mGlu 5 expressed in HEK293 cells at 10 uM by Ca+2 assay", "format": "functional, cell-based", "in_short": "as §3"}, "[22]": {"target": "Metabotropic glutamate receptor 3 (Homo sapiens) (UniProt Q14832)", "assay": "Agonist activity at human mGlu 3 expressed in HEK293 cells at 10 uM by Ca+2 assay", "format": "functional, cell-based", "in_short": "as §3"}, "[23]": {"target": "T2, Metabotropic glutamate receptor 2 (Homo sapiens, UniProt Q14416)", "assay": "Agonist activity at human mGlu 2 expressed in CHO cells assessed as [35S]GTPgammaS binding by liquid scintillation analysis", "format": "functional, cell-based", "in_short": "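Membranes from butyrate-stimulated (5 mM, 24 h) CHO cells expressing human mGlu2. Preincubated 30 min at 30 °C in HEPES pH 7.4 with NaCl, MgCl2, 50 μM GDP and saponin; modulator 0.3 nM–50 μM, no added glutamate. [35S]GTPγS 0.1 nM final, 30 min at 30 °C, filtered, scintillation counted. Nonspecific binding defined with cold GTP; 11 concentrations in duplicate, ≥3 curves.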"}, "[24]": {"assay": "Drug uptake in Sprague-Dawley rat brain at 10 mg/kg, sc after 1 hr", "format": "ADME, organism-based", "parameters": "dose 10 mg/kg, route subcutaneous", "conditions": "read-out: Drug uptake", "in_short": "as §2"}, "[25]": {"assay": "Ratio of drug level in brain to plasma of Sprague-Dawley rat at 10 mg/kg, sc after 4 hrs", "format": "ADME, organism-based", "parameters": "dose 10 mg/kg, route subcutaneous", "conditions": "brain and plasma, read-out: BPR", "in_short": "as §1"}, "[26]": {"target": "Metabotropic glutamate receptor 1 (Homo sapiens) (UniProt Q13255)", "assay": "Antagonist activity at human mGlu 1 expressed in HEK293 cells at 10 uM by Ca+2 assay", "format": "functional, cell-based", "in_short": "as §3"}, "[27]": {"assay": "Tmax in Sprague-Dawley rat at 10 mg/kg, po and 2.5 mg/kg, iv", "format": "ADME, organism-based", "conditions": "in vivo", "in_short": "as §4"}, "[28]": {"assay": "Drug uptake in Sprague-Dawley rat brain at 10 mg/kg, sc after 2 hrs", "format": "ADME, organism-based", "parameters": "dose 10 mg/kg, route subcutaneous", "conditions": "read-out: Drug uptake", "in_short": "as §2"}, "[29]": {"target": "Metabotropic glutamate receptor 4 (Homo sapiens) (UniProt Q14833)", "assay": "Agonist activity at human mGlu 4 expressed in L929 cells assessed as [35S]GTPgammaS binding by liquid scintillation counting", "format": "functional, cell-based", "in_short": "as §5"}, "[30]": {"target": "Metabotropic glutamate receptor 8 (Homo sapiens) (UniProt O00222)", "assay": "Antagonist activity at human mGlu 8 expressed in HEK293 cells at 10 uM by Ca+2 assay", "format": "functional, cell-based", "in_short": "as §3"}, "[31]": {"target": "T2, Metabotropic glutamate receptor 2", "assay": "Agonist activity at human mGlu 2 expressed in CHO cells by PAM assay relative to glutamate", "format": "functional, cell-based", "in_short": "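The assay measured [35S]GTPγS binding to membranes from CHO cells expressing human mGluR2. Cells were butyrate-stimulated (5 mM, 24 h) before membranes were prepared. Membranes were preincubated for 30 min at 30 °C in HEPES pH 7.4 buffer (NaCl, MgCl2, 50 μM GDP) with compound (0.3 nM–50 μM, 11 concentrations) plus EC25 glutamate. [35S]GTPγS (0.1 nM final) was then added for 30 min at 30 °C. Bound label was collected by filtration and counted. Runs were done at least in triplicate with duplicate points, and a four-parameter logistic fit gave the values.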"}, "[32]": {"assay": "AUC (0 to infinity) in Sprague-Dawley rat at 10 mg/kg, po and 2.5 mg/kg, iv", "format": "ADME, organism-based", "conditions": "plasma", "in_short": "as §4"}, "[33]": {"assay": "Metabolic stability of Sprague-Dawley rat liver microsomes assessed as compound metabolized at 5 uM after 15 mins", "format": "ADME, Microsome", "conditions": "read-out: Drug metabolism", "in_short": "as §6"}}, "note": "Active and inactive are the calls of the source. The calls are words filed in the database; no cut-off is given here."}
{"smiles": "O[C@H]1CC[C@H](n2ccc3cc(-c4ccn5c(CC(F)(F)F)cnc5c4Cl)ccc32)CC1", "values": [{"measurement": "Kp at 1 h", "setting": "[1]", "result": 0.2}, {"measurement": "concentration at 4 h", "setting": "[2]", "result": 843, "unit": "ng/g"}, {"measurement": "Activity", "setting": "[3]", "result": "inactive"}, {"measurement": "Kp at 2 h", "setting": "[4]", "result": 0.3}, {"measurement": "bioavailability", "setting": "[5]", "result": 100, "unit": "%"}, {"measurement": "Activity", "setting": "[6]", "result": "inactive"}, {"measurement": "Activity", "setting": "[7]", "result": "inactive"}, {"measurement": "half-life", "setting": "[8]", "result": 258, "unit": "min"}, {"measurement": "Activity", "setting": "[9]", "result": "inactive"}, {"measurement": "concentration at 1 h", "setting": "[10]", "result": 3810, "unit": "ng/mL"}, {"measurement": "clearance", "setting": "[11]", "result": 15, "unit": "mL/min/kg"}, {"measurement": "Activity", "setting": "[12]", "result": "inactive"}, {"measurement": "Activity", "setting": "[13]", "result": "inactive"}, {"measurement": "Cmax", "setting": "[14]", "result": 1140, "unit": "ng/mL"}, {"measurement": "Activity", "setting": "[15]", "result": "inactive"}, {"measurement": "concentration at 2 h", "setting": "[16]", "result": 3730, "unit": "ng/mL"}, {"measurement": "concentration at 4 h", "setting": "[17]", "result": 1950, "unit": "ng/mL"}, {"measurement": "EC50", "setting": "[18]", "result": 5.2, "unit": "µM"}, {"measurement": "Activity", "setting": "[19]", "result": "inactive"}, {"measurement": "metabolised at 0.25 h, 5 µM", "setting": "[20]", "result": 14, "unit": "%"}, {"measurement": "Activity", "setting": "[21]", "result": "inactive"}, {"measurement": "Activity", "setting": "[22]", "result": "inactive"}, {"measurement": "EC50", "setting": "[23]", "result": 160, "unit": "nM"}, {"measurement": "concentration at 1 h", "setting": "[24]", "result": 932, "unit": "ng/g"}, {"measurement": "Kp at 4 h", "setting": "[25]", "result": 0.4}, {"measurement": "Activity", "setting": "[26]", "result": "inactive"}, {"measurement": "Tmax", "setting": "[27]", "result": 3.3, "unit": "h"}, {"measurement": "concentration at 2 h", "setting": "[28]", "result": 1040, "unit": "ng/g"}, {"measurement": "Activity", "setting": "[29]", "result": "inactive"}, {"measurement": "Activity", "setting": "[30]", "result": "inactive"}, {"measurement": "Emax", "setting": "[31]", "result": 244, "unit": "%"}, {"measurement": "AUC(0-inf)", "setting": "[32]", "result": 10600, "unit": "ng·h/mL"}, {"measurement": "metabolised at 0.25 h, 5 µM", "setting": "[33]", "result": 8, "unit": "%"}]}
